Data from ChEMBL document CHEMBL5321214, “Targeting the multifaceted neurotoxicity of Alzheimer's disease by tailored functionalisation of the curcumin scaffold” (Eur J Med Chem, 2023).
Activity calls are given as the source filed them. The calls are words filed in the database; no cut-off is given here.

Key:
[1] = system: Microglia; assay: Cytotoxicity against Sprague-Dawley rat microglial cells assessed as decrease in cell viability at 20 uM incubated for 24 hrs by MTT assay; assay type: toxicity, cell-based
Method in brief: (§1)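 Primary rat microglia, 6×10^4 cells/well, switched to serum-free medium 1 h before 24 h exposure (1–20 μM, DMSO ≤0.1%). MTT 0.18 mg/mL for 4 h at 37 °C, formazan dissolved in DMSO, absorbance 570 nm (reference 630 nm). Vehicle-treated cells = 100% viability.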

[2] = system: Microglia; assay: Antiinflammatory activity against Sprague-Dawley rat microglial cells assessed as inhibition of LPS-induced TNF-alpha production at 1 to 10 uM pretreated with compound for 1 hr followed by LPS stimulation for 24 hrs by ELISA; assay type: functional, cell-based; details: dose 1-10 µM, time 25.0 hrs
Method in brief: (§2)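 Primary cortical rat microglia in DMSO (≤0.1%) or vehicle for 1 h, then 100 ng/mL LPS for 24 h. TNF-α and IL-1β in culture medium by ELISA against standard curves (pg/mL), expressed as % of LPS-stimulated cultures. Mean ± SEM of 3 independent experiments; one-way ANOVA, Holm-Sidak test.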

[3] = Effect on TNF-alpha release in Sprague-Dawley rat microglial cells at 10 uM by ELISA; assay type: toxicity, cell-based; details: microglia; method in brief: as §2
[4] = system: Microglia; assay: Antiinflammatory activity against Sprague-Dawley rat microglial cells assessed as inhibition of LPS-induced IL-1 beta production at 1 to 10 uM pretreated with compound for 1 hr followed by LPS stimulation for 24 hrs by ELISA; assay type: functional, cell-based; details: dose 1-10 µM, time 25.0 hrs; method in brief: as §2
[5] = Effect on IL-1 beta release in Sprague-Dawley rat microglial cells at 10 uM by ELISA; assay type: toxicity, cell-based; details: microglia; method in brief: as §2
[6] = system: Drosophila; assay: Effect on CAT transcript expression in Spastin Drosophila (Tubulin/Gal4 RNAi DSpast) neurodegenerative model at 10 uM flies raised in compound-enriched food by real-time PCR analysis; assay type: functional
Method in brief: (§3)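 Total RNA from 5 third-instar Spastin-RNAi larvae raised on standard or compound-enriched food; Tubulin-Gal4/+ as control line. One-step SYBR RT-qPCR normalised to Rp49 by the 2^−ΔΔCt method. n = 3 experiments; one-way ANOVA, Tukey's test.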

[7] = molecular target: Amyloid-beta precursor protein (Homo sapiens) (UniProt P05067); assay: Anti-oligomeric activity against Abeta42 (unknown origin) assessed as depletion of the formation of toxic HMW Abeta42 oligomers at 1 uM measured at day 7 to 10 from sample solubilization by capillary electrophoresis assay; details: time 7-10 day
Chain of Amyloid-beta precursor protein (Homo sapiens) (P05067 whole entry, the tested form may be a part): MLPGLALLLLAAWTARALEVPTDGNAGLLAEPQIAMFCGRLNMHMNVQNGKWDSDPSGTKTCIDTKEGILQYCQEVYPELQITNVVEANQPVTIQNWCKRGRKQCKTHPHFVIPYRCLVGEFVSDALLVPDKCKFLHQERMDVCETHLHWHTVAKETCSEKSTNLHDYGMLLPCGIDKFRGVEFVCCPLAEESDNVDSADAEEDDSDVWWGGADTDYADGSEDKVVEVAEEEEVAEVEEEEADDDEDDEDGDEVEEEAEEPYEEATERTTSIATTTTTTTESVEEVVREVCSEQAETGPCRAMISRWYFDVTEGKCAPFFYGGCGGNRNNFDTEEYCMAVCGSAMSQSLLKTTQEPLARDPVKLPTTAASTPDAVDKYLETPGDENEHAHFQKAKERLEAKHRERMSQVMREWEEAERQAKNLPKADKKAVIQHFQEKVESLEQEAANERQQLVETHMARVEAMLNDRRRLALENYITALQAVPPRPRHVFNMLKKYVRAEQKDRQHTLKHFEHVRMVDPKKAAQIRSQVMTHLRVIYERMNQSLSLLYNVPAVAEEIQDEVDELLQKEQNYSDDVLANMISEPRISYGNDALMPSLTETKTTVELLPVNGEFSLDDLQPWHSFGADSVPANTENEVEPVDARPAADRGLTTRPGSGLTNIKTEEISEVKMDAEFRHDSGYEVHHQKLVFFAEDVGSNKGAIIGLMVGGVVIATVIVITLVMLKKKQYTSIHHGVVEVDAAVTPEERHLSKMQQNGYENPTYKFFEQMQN
Method in brief: (§4)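 Aβ42 stock diluted to 221 μM in 20 mM sodium phosphate pH 7.4 containing compound (ethanol stocks 1.53 mM). Capillary electrophoresis: BGE 80 mM sodium phosphate pH 7.4, 30 mbar × 3 s hydrodynamic injection, +12 kV, 25 °C, 200 nm detection. Oligomers assigned by effective mobility; HMW oligomer peak quantified semiquantitatively as normalised area %.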

[8] = Toxicity against Drosophila W1118 assessed as proportion of eclosed-flies at 10 uM measured after 72 hrs
[9] = Toxicity against Drosophila W1118 assessed as proportion of eclosed-flies at 30 uM measured after 72 hrs
[10] = system: SH-SY5Y; assay: Antioxidant activity in human SH-SY5Y cells assessed as increase in intracellular GSH level at 2.5 uM incubated for 24 hrs by […] fluorescence analysis; assay type: functional
Method in brief: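 SH-SY5Y (2×10^4 cells/well) grown 24 h, then exposed to 2.5 μM for 24 h at 37 °C. Fluorescent probe added 30 min at 37 °C; read at ex 355/em 460 nm. GSH (μM) from a GSH standard curve. Mean ± SEM of three experiments; one-way ANOVA with Dunnett's test.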

[11] = molecular target: Keap1/Nrf2 (Homo sapiens) (UniProt Q16236+Q14145); assay: Activation of Keap1/Nrf2 in human SH-SY5Y cells assessed as Nrf2 nuclear translocation by measuring increase in nuclear to cytosolic Nrf2 ratio at 2.5 uM incubated for 3 hrs by western blot analysis; assay type: cell-based; details: filed as activator
Chain of Keap1/Nrf2 (Homo sapiens) (Q14145 whole entry, looked up): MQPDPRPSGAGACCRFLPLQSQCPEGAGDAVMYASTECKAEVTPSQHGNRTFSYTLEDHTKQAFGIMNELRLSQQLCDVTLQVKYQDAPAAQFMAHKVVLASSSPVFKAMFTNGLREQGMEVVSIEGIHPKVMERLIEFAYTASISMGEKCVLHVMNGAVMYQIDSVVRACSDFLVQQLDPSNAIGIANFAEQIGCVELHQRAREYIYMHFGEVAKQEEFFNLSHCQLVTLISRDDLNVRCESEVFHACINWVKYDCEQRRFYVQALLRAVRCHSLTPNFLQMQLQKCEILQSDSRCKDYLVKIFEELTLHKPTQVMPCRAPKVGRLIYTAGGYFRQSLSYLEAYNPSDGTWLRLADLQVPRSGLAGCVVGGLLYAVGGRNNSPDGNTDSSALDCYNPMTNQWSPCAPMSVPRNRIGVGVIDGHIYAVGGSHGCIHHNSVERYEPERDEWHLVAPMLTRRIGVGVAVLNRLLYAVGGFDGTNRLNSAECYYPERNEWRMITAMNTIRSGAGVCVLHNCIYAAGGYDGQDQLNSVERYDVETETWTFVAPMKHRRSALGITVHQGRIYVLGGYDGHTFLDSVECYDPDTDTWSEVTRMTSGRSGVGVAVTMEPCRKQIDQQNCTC
Chain of Keap1/Nrf2 (Homo sapiens) (Q16236 whole entry, looked up): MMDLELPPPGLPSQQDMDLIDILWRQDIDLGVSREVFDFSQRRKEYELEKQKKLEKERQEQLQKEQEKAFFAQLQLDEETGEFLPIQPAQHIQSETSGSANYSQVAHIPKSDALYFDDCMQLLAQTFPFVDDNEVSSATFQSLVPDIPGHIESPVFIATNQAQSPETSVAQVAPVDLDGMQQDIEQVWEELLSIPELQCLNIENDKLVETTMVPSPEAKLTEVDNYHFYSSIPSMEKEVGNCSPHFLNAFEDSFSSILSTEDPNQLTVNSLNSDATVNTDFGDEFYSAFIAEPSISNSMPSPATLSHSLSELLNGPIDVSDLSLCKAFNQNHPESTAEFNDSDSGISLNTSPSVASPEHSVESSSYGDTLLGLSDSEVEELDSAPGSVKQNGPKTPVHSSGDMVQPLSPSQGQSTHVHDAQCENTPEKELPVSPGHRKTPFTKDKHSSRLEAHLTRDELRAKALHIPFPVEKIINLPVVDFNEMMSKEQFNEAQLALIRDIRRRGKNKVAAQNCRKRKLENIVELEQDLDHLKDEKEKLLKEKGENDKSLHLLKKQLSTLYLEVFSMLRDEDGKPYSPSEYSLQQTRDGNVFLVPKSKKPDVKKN
Method in brief: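 SH-SY5Y seeded 2×10^6 cells/dish, grown 24 h, then exposed 3 h at 37 °C, 5% CO2. Nuclear and cytosolic fractions immunoblotted for Nrf2, membranes stripped and reprobed for β-actin and lamin B1 as loading references. Mean ± SEM of three independent experiments; one-way ANOVA with Dunnett's test.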

[12] = system: Drosophila; assay: Downregulation of Nrf2 transcript expression in Spastin Drosophila (Tubulin/Gal4 RNAi DSpast) neurodegenerative model at 10 uM flies raised in compound-enriched food by real-time PCR analysis; assay type: functional; method in brief: as §3
[13] = system: Microglia; assay: Antiinflammatory activity against Sprague-Dawley rat microglial cells assessed as downregulation of IL-1 beta mRNA expression at 5 uM pretreated with compound for 1 hr followed by LPS stimulation for 6 hrs by real-time PCR analysis; assay type: functional, cell-based; details: time 7.0 hrs
Method in brief: (§5)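 Primary cortical microglia (postnatal day 1 rat pups, shaken off mixed glial cultures, ~97% Iba1-positive). Compound (DMSO ≤0.1%) for 1 h, then 100 ng/mL ultra-pure E. coli LPS for 6 h. QIAzol RNA extraction, SuperScript IV reverse transcription, real-time PCR. Mean ± SEM, n = 3 in triplicate; one-way ANOVA, Holm-Sidak test.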

[14] = Toxicity against Drosophila W1118 assessed as proportion of eclosed-flies at 50 uM measured after 72 hrs
[15] = Toxicity against Drosophila W1118 assessed as proportion of eclosed-flies at 20 uM measured after 72 hrs
[16] = system: Drosophila; assay: Downregulation of SOD1 transcript expression in Spastin Drosophila (Tubulin/Gal4 RNAi DSpast) neurodegenerative model at 10 uM flies raised in compound-enriched food by real-time PCR analysis; assay type: functional; method in brief: as §3
[17] = Effect on IL-1 beta release in Sprague-Dawley rat microglial cells at 5 uM by ELISA; assay type: toxicity, cell-based; details: microglia; method in brief: as §2
[18] = system: Drosophila; assay: Antioxidant activity in Spastin Drosophila (Tubulin/Gal4 RNAi DSpast) neurodegenerative model assessed as decrease in intracelluar ROS level in brain at 10 uM flies raised in compound-enriched food by DHE staining based fluorescence analysis; assay type: functional, organism-based
Method in brief: (§6)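 Spastin-RNAi (Tubulin-Gal4 cross, 28 °C) third-instar larvae raised on compound-enriched food, dissected in HL3, stained 30 min with 30 μM DHE, fixed in 4% PFA, DAPI counterstained. Confocal imaging (DHE 580–630 nm); two 2500 μm² ROIs per muscle or two 1900 μm² ROIs per brain, 10–15 larvae per group; DHE/DAPI ratio.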

[19] = Toxicity against Drosophila W1118 assessed as proportion of eclosed-flies at 1 uM measured after 72 hrs
[20] = Effect on TNF-alpha release in Sprague-Dawley rat microglial cells at 5 uM by ELISA; assay type: toxicity, cell-based; details: microglia; method in brief: as §2
[21] = system: Microglia; assay: Antiinflammatory activity against Sprague-Dawley rat microglial cells assessed as inhibition of LPS-induced IL-1 beta production at 1 to 5 uM pretreated with compound for 1 hr followed by LPS stimulation for 24 hrs by ELISA; assay type: functional, cell-based; details: dose 1-5 µM, time 25.0 hrs; method in brief: as §2
[22] = Toxicity against Drosophila W1118 assessed as minimum toxic concentration by measuring eclosion rate measured for 72 hrs
[23] = system: Microglia; assay: Antiinflammatory activity against Sprague-Dawley rat microglial cells assessed as downregulation of NLRP3 mRNA expression at 5 uM pretreated with compound for 1 hr followed by LPS stimulation for 6 hrs by real-time PCR analysis; assay type: functional, cell-based; details: time 7.0 hrs; method in brief: as §5
[24] = system: Microglia; assay: Antiinflammatory activity against Sprague-Dawley rat microglial cells assessed as downregulation of TNF-alpha mRNA expression at 5 uM pretreated with compound for 1 hr followed by LPS stimulation for 6 hrs by real-time PCR analysis; assay type: functional, cell-based; details: time 7.0 hrs; method in brief: as §5
[25] = system: SH-SY5Y; assay: Cytotoxicity against human SH-SY5Y cells assessed as decrease in cell viability at >5 uM incubated for 24 hrs by MTT assay; assay type: toxicity, cell-based
Method in brief: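 SH-SY5Y, 2×10^4 cells/well, grown 24 h then exposed 24 h (1.25–40 μM) at 37 °C, 5% CO2. MTT 0.5 mg/mL in HBSS for 2 h, washed, formazan dissolved in isopropanol, read at 570 nm (reference 690 nm).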

[26] = system: Microglia; assay: Antiinflammatory activity against Sprague-Dawley rat microglial cells assessed as inhibition of LPS-induced TNF-alpha production at 1 to 5 uM pretreated with compound for 1 hr followed by LPS stimulation for 24 hrs by ELISA; assay type: functional, cell-based; details: dose 1-5 µM, time 25.0 hrs; method in brief: as §2
[27] = system: SH-SY5Y; assay: Antioxidant activity in human SH-SY5Y cells assessed as reduction in intracellular ROS formation at 2.5 uM incubated for 24 hrs followed by incubation with t-BuOOH for 30 mins by H2DCF-DA staining based fluorescence analysis; assay type: functional; details: time 24.5 hrs
Method in brief: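 SH-SY5Y (2×10^4 cells/well) exposed to 2.5 μM for 24 h, loaded with H2DCF-DA 30 min at room temperature, probe removed, then challenged with 50 μM t-BuOOH 30 min at room temperature. Fluorescence ex 485/em 535 nm, expressed as % ROS increase. Three independent experiments; one-way ANOVA with Dunnett's test.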

[28] = system: Microglia; assay: Cytotoxicity against Sprague-Dawley rat microglial cells assessed as decrease in cell viability at 10 uM incubated for 24 hrs by MTT assay; assay type: toxicity, cell-based; method in brief: as §1
[29] = molecular target: Amyloid-beta precursor protein (Homo sapiens) (UniProt P05067); assay: Anti-oligomeric activity against Abeta42 (unknown origin) assessed as depletion of the formation of toxic HMW Abeta42 oligomers at 5 uM measured at day 7 from sample solubilization by capillary electrophoresis assay; details: time 7.0 day; method in brief: as §4
[30] = system: Drosophila; assay: Antioxidant activity in Spastin Drosophila (Tubulin/Gal4 RNAi DSpast) neurodegenerative model assessed as decrease in intracelluar ROS level in A2 muscle at 10 uM flies raised in compound-enriched food by DHE staining based fluorescence analysis; assay type: functional, organism-based; method in brief: as §6
[31] = Effect on IL-1 beta release in Sprague-Dawley rat microglial cells at 20 uM by ELISA; assay type: toxicity, cell-based; details: microglia; method in brief: as §2
[32] = system: Microglia; assay: Cytotoxicity against Sprague-Dawley rat microglial cells assessed as effect on cell viability at 1 to 20 uM incubated for 24 hrs by MTT assay; assay type: toxicity, cell-based; details: dose 1-20 µM; method in brief: as §1
[33] = system: Microglia; assay: Antiinflammatory activity against Sprague-Dawley rat microglial cells assessed as inhibition of LPS-induced TNF-alpha production at 1 to 20 uM pretreated with compound for 1 hr followed by LPS stimulation for 24 hrs by ELISA; assay type: functional, cell-based; details: dose 1-20 µM, time 25.0 hrs; method in brief: as §2
[34] = system: Microglia; assay: Antiinflammatory activity against Sprague-Dawley rat microglial cells assessed as inhibition of LPS-induced IL-1 beta production at 1 to 20 uM pretreated with compound for 1 hr followed by LPS stimulation for 24 hrs by ELISA; assay type: functional, cell-based; details: dose 1-20 µM, time 25.0 hrs; method in brief: as §2
[35] = Effect on TNF-alpha release in Sprague-Dawley rat microglial cells at 20 uM by ELISA; assay type: toxicity, cell-based; details: microglia; method in brief: as §2

COc1ccc(/C=C/C(=O)/C(CC(=O)OC(C)(C)C)=C(O)/C=C/c2ccc(OC)cc2)cc1
Activity [1]: Toxic | Activity [2]: Active | Activity [3]: Non-Toxic | Activity [4]: Active | Activity [5]: Non-Toxic

CCOC(=O)Cn1cc(C/C(C(=O)/C=C/c2ccc(OC)cc2)=C(O)\C=C\c2ccc(OC)cc2)nn1
Activity [6]: inactive | Activity [7]: Active | Activity [8]: 94.732% | Activity [9]: 81.642% | Activity [10]: Active | Activity [11]: Active | inhibition [12]: Active | Activity [13]: Active | Activity [14]: 68.373% | Activity [15]: 83.806% | inhibition [16]: Active | Activity [17]: Non-Toxic | Activity [18]: Active | Activity [19]: 94.037% | Activity [20]: Non-Toxic | Activity [21]: Active | MTC [22]: 10 µM | Activity [23]: Active | Activity [24]: Active | Activity [25]: Toxic | Activity [26]: Active | inhibition at 2.5 µM [27]: 28% | Activity [28]: Toxic | Activity [29]: Active | Activity [30]: Active

COc1ccc(/C=C/C(=O)/C(CC(=O)O)=C(O)/C=C/c2ccc(OC)cc2)cc1 (mixture of isomers)
Activity [31]: Non-Toxic | Activity [32]: Non-Toxic | Activity [33]: inactive | Activity [34]: inactive | Activity [35]: Non-Toxic
